# The list is not random: actives were taken first. Their share in the collection is about 2.8%.
# NPY Y2 blocker – antagonists of human neuropeptide Y receptor Y2 | P49146 | NPY-Y2 expressing cells, antagonist mode | inhibition, % at 2.7 µM | actives 0.99% (n = 140,000); in the data active means inhibition above about 17%;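 further: 0% = vehicle with agonist challenge and 100% = reference antagonist with challenge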
# NPY-Y1 PAM-ag – human NPY-Y1 potentiation or agonism, primary screen. P25929. NPY-Y1 expressing cells, potentiator/agonist activation. activation, % at 3.6 µM. actives 0.37% (n = 220,000); in the data active means activation above about 33%, passing the limit was not always enough;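 further: cells stimulated with NPY at EC10 then isoproterenol at EC100; 0% = low agonist plus stimulus and 100% = saturating agonist plus stimulus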
# NPY-Y1 antag – antagonists of human neuropeptide Y receptor Y1; P25929; HEK293-CNG Y1 cells, membrane potential fluorescence; NPY at EC95, then isoproterenol; inhibition, % at 3.6 µM; actives 1% (n = 200,000); AID 1040;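 active means inhibition above the campaign mean inhibition of all tested compounds plus 3 SD, cut at about 20% in these data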;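 further: 0% = DMSO wells given NPY plus isoproterenol and 100% = isoproterenol alone without NPY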
#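 System: HEK293 cells with Y1 receptor plus CNG channel / Probe or stimulus: NPY 25 nM then isoproterenol 1 µM plus Ro 20-1724 25 µM / Compound: one concentration, 3.6 µM, in 0.4% DMSO / Schedule: compound incubation 1 h at room temperature, readout 45 min post-stimulation / Measured by: membrane potential fluorescence / Read-out: % inhibition of NPY effect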
# PGE2 EP2 inh – inhibitors of human EP2 prostaglandin E2 receptor | P43116 | C6 glioma cells expressing human EP2, cAMP TR-FRET; cells stimulated with saturating PGE2 | inhibition, % at 25 µM | actives 0.52% (n = 260,000);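 active means percent inhibition above 40 after rounding to a whole number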;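 further: rat C6 glioma host cells with rolipram phosphodiesterase inhibitor present; the protocol text gives 20 µM as final concentration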
# Target sequence (P43116 whole entry, looked up): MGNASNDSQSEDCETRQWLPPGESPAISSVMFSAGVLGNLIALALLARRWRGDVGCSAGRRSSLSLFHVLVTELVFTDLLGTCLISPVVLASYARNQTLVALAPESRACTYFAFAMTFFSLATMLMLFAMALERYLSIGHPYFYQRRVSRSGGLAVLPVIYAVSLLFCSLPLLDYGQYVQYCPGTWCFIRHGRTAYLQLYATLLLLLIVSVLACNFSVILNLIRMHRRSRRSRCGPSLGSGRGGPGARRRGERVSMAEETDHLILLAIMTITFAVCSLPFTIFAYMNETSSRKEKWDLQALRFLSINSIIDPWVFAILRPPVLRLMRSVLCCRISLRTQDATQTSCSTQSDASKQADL
# NPY2 pot ag – potentiators or agonists of human neuropeptide Y receptor Y2 | P49146 | AID 1359 | actives 0.45% (n = 220,000) | cells expressing NPY-Y2, potentiator/agonist read-out | activation, % at 3.6 µM; in the data active means activation above about 27%;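 further: cells stimulated with NPY near EC25 plus isoproterenol at EC100; 0% = vehicle plus submaximal agonist and 100% = vehicle plus saturating agonist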
# EP2 mod – EP2 receptor (human) modulation. P43116. EP2-expressing cells, cAMP HTRF FRET, PGE2 co-stimulation. induction, % at 25 µM. actives 0.83% (n = 260,000);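 active means compounds whose cAMP rise, as percent of the full-agonist control response, exceeds 60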;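 further: rat C6 glioma line stably carrying human EP2 under a CMV promoter; the protocol text gives 20 µM as final concentration; 100% = response of wells given 1 µM PGE2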
# The depositor's hits bear a star; x = no result shown.
SMILES,NPY Y2 blocker,NPY-Y1 PAM-ag,NPY-Y1 antag,PGE2 EP2 inh,NPY2 pot ag,EP2 mod
CCc1cc2cc(C)cc(C)c2nc1SCC(=O)NCc1ccc2c(c1)OCO2,x,x,x,14,x,70*
CC(C)(C)NCC(O)COc1ccccc1C(C)(C)C (centres undefined),4,108*,-12,5,99*,35
C=CC[n+]1c(C)n(CC)c2cc(C(=O)OCC)ccc21,x,x,x,25,x,-44
CCCCc1ccc(NC(=O)CSC2=C(C#N)C(c3ccco3)C3=C(CCCC3=O)N2)cc1 (centres undefined),-2,99*,-14,x,98*,-2
Cc1ccc(C2CC2c2n[nH]c(=S)n2-c2cccc(C)c2)cc1 (centres undefined),x,-5,-3,6,-5,30
CC(C)n1c(C(=O)OCC(=O)NCc2ccc3c(c2)OCO3)cc2occc21,14,-23,5,6,-6,-17
COc1ccc(NC(=S)Nc2cccc3cnccc23)cc1,-1,0,5,1,8,-7
c1ccc(CNc2nc(N3CCN(Cc4ccccc4)CC3)nc3ccccc23)cc1,x,24,x,10,14,26
COc1ccc2c3c([nH]c2c1)[C@H]1C[C@@H]2[C@H](C[C@@H](O)[C@H](OC)[C@H]2C(=O)O)CN1CC3,x,x,x,51*,x,12
O=C1ON=C(c2ccccc2)/C1=C/c1ccco1,x,3,-2,96*,0,-54
Cc1ccc(CNc2cc(-c3nn4c(C)nnc4s3)ccc2C)s1,8,-16,7,x,-8,34
Cc1nc(C(N)=O)c2[nH]c(=O)n(-c3cccc(F)c3)c2n1,x,x,x,6,x,-13
CN1CCc2cccc3c2C1Cc1ccc(O)c(O)c1-3 (centres undefined),x,x,x,60*,x,-48
O=C(NCCCCCNC(=O)c1ccncc1)c1ccncc1,x,x,x,1,x,15
Cc1ccc2nc(N/N=C/c3cccc(C)n3)cc(C)c2c1,x,x,x,40*,x,-45
COc1cc(O)c(CC=C(C)C)c(O)c1C(=O)CCc1ccc(O)cc1,x,x,x,76*,x,-4
N=c1n(CCN2CCCCC2)c2ccccc2n1CC(O)COc1ccccc1 (centres undefined),60*,-75,49*,22,-28,10
CCCCN1C(=O)C(NC(C)=O)c2cc(Br)ccc21 (centres undefined),20*,14,27*,7,-4,2
COc1ccc(OC)c(N=c2ssnc2Cl)c1,0,16,6,77*,3,-70
COC(=O)[C@@]1(Cc2ccc(OC)cc2)[C@H]2c3cc(C(=O)N4CCCC4)n(Cc4ccc(C)o4)c3C[C@H]2CN1C(=O)c1ccccc1,23*,-6,32*,17,3,33
CCOC(=O)c1ccccc1NC(=O)Cc1ccccc1OC,6,1,0,0,-7,62*
Cc1cccc2cc(C#N)c(NC3CCCCC3)nc12,x,x,x,15,x,78*
CCOc1cc(/C=C\c2[nH]c(=O)[nH]c(=O)c2[N+](=O)[O-])ccc1OCc1ccccc1F,x,x,x,11,x,9
COc1ccc(-c2cc(C(F)(F)F)nc(SCC(=O)Nc3cccc(O)c3)n2)cc1OC,x,x,x,9,x,-49
CCOC(=O)c1ccc(NC(=O)CC2S/C(=N/N=C/c3c[nH]c4ccccc34)NC2=O)cc1 (centres undefined),-3,49*,-16,13,33*,-68
CCNc1nc(NCC)nc(SCCOC(=O)Nc2ccccc2)n1,1,-6,-5,7,11,1
Cc1cccc(N(C(=O)c2csnn2)C(C(=O)NC2CCCC2)c2cccs2)c1C (centres undefined),x,x,x,9,x,6
